This assay deals with RecBCD enzyme subunit RecC (Escherichia coli (strain K12)) + RecBCD enzyme subunit RecB (Escherichia coli (strain K12)) (UniProt P07648+P08394). The assay is described as follows: inhibition of Chi-specific DNA cleavage by RecBCD – biochemical, radioactive gel readout, single concentration, counter-screen for AddAB inhibitor project, late-stage follow-up (AID 623937). To be noted: purified RecBCD, 32P DNA gel autoradiography, at 50 µM. Put shortly: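 Material: purified E. coli RecBCD; quantity: 0.15 nM RecBCD; signal: Agarose gel separation of labeled DNA products; medium: reaction mix containing 5 mM ATP; times: enzyme reaction for 1 min at 37 °C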
RecBCD enzyme subunit RecC (Escherichia coli (strain K12)) + RecBCD enzyme subunit RecB (Escherichia coli (strain K12)), sequence (P07648 whole entry, looked up): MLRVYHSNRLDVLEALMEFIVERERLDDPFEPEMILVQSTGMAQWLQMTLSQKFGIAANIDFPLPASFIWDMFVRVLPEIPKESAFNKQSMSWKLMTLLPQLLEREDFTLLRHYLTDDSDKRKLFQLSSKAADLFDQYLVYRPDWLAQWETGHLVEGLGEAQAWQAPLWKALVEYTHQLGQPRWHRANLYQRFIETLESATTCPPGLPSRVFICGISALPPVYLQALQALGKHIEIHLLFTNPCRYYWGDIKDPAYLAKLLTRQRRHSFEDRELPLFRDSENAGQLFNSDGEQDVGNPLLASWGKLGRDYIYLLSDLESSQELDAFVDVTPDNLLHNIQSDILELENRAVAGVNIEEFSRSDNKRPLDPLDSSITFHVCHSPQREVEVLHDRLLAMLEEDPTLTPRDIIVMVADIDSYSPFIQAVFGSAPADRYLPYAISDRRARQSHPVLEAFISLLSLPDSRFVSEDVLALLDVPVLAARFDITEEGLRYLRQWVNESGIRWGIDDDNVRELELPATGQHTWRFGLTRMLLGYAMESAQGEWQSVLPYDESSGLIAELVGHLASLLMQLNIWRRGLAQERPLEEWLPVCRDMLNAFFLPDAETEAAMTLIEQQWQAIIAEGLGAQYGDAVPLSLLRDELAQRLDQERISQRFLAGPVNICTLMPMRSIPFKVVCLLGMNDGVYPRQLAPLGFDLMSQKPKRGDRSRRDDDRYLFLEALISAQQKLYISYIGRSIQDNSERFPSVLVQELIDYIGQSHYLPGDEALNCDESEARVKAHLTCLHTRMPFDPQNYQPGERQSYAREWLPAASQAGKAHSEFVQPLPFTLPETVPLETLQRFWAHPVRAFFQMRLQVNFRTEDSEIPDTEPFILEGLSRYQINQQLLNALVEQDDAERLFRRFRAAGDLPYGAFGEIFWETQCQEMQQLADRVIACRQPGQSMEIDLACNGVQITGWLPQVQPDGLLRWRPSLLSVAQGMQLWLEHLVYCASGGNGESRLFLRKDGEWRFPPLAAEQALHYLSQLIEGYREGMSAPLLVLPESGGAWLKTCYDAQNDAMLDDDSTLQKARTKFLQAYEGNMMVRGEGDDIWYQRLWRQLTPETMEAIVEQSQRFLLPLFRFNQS
RecBCD enzyme subunit RecC (Escherichia coli (strain K12)) + RecBCD enzyme subunit RecB (Escherichia coli (strain K12)), sequence (P08394 whole entry, looked up): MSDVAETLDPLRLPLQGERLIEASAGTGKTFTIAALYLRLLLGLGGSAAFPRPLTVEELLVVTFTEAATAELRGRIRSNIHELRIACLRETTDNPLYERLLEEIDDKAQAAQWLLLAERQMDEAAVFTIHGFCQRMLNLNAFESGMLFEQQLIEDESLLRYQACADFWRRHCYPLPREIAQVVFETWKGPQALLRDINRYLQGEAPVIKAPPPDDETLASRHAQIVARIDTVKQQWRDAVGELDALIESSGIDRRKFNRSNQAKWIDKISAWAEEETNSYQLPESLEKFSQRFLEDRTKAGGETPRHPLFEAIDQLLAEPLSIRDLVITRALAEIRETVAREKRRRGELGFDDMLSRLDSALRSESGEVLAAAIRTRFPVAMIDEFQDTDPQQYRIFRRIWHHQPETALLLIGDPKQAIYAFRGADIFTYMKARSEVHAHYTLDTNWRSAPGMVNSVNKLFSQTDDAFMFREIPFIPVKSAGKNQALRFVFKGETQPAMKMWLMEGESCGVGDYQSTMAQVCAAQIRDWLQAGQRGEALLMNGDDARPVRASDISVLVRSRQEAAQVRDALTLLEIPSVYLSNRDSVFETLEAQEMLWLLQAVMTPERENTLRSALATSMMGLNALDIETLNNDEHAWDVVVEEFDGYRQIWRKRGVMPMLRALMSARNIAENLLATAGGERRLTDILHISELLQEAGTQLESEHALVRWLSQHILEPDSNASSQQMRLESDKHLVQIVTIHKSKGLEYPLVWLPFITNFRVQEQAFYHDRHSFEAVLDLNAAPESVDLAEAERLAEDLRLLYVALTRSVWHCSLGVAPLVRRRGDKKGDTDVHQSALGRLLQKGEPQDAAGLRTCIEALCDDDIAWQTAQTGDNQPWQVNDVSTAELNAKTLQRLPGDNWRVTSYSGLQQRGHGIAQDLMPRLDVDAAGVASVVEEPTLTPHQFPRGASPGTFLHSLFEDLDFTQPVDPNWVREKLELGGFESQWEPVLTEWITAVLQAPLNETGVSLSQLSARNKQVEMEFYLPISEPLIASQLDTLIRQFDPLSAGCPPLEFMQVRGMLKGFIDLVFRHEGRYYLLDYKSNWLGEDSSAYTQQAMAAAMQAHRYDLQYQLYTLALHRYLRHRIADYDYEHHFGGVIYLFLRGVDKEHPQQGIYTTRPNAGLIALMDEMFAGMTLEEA
For orientation: Counterscreens check selectivity or assay interference.

“And” between values parts separate entries of the source, which are not always exact repeats. Equal entries are not always repeated. The source made the active and inactive calls.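 The calls were made as follows: active = Chi band cutting by RecBCD reduced more than twofold versus the solvent-only control; inactive = reduction of twofold or less versus solvent-only control.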 Some results are limits rather than exact numbers.

`CC(=O)Nc1ccc2nc(NC(=O)c3ccc([N+](=O)[O-])o3)sc2c1`: the fold reduction of Chi cutting was < 2 (inactive). For the compound `CCn1cc(C(=O)O)c(=O)c2cnc(N3CCN(C(=S)Nc4ccccc4C)CC3)nc21`, the fold reduction of Chi cutting was < 2 (inactive). In the case of `CCn1cc(C(=O)O)c(=O)c2cnc(N3CCN(C(=S)NCc4ccccc4)CC3)nc21`, the fold reduction of Chi cutting was < 2 (inactive). With `CCn1cc(C(=O)O)c(=O)c2cnc(N3CCN(C(=S)NC(=O)c4cccnc4)CC3)nc21`, the fold reduction of Chi cutting was < 2 (inactive). `N#Cc1c(NC(=O)c2cccc(F)c2)sc2c1CCCC2`: the fold reduction of Chi cutting was more than 2.

`C=CCNC(=S)N1CCN(c2ncc3c(=O)c(C(=O)O)cn(CC)c3n2)CC1`: the fold reduction of Chi cutting is < 2 (inactive). Take `O=C(NCc1cccnc1)c1ccc([N+](=O)[O-])o1`: the fold reduction of Chi cutting was < 2 (inactive). In the case of `CCn1cc(C(=O)O)c(=O)c2cnc(N3CCN(C(=S)NC)CC3)nc21` it was < 2 (inactive); in that of `CC1(C)Cc2c(sc(NC(=O)c3ccco3)c2C#N)CO1`, < 2 (inactive); in that of `CCn1cc(C(=O)O)c(=O)c2cnc(N3CCN(C(=S)Nc4ccc5c(c4)OCCO5)CC3)nc21`, more than 2. For `C=CCn1c(Sc2ncc([N+](=O)[O-])s2)n[nH]c1=O`, the fold reduction of Chi cutting is < 2 (inactive). Regarding `CCn1cc(C(=O)O)c(=O)c2cnc(N3CCN(C(=S)Nc4ccccc4C(F)(F)F)CC3)nc21`, the fold reduction of Chi cutting is > 2 and < 2 (inactive).

On to `Cc1ccc(C(=O)Nc2sc3c(c2C#N)CCC3)o1`, for which the fold reduction of Chi cutting was < 2 (inactive). For the compound `N#Cc1c(NC(=O)c2ccco2)sc2c1CCC2`, the fold reduction of Chi cutting was < 2 (inactive). With `N#Cc1c(NC(=O)c2ccccc2C(=O)O)sc2c1CCCC2` the figure was more than 2; with `N#Cc1c(NC(=O)c2ccc(-c3ccccc3[N+](=O)[O-])o2)sc2c1CCCC2`, < 2 (inactive). As to `Cc1sc(NC(=O)c2ccc(Br)o2)c(C#N)c1C`, the fold reduction of Chi cutting was < 2 (inactive). In the case of `CC1CCc2c(sc(NC(=O)c3ccc([N+](=O)[O-])o3)c2N)C1` (stereo not drawn), the fold reduction of Chi cutting was more than 2. Turning to `CCn1cc(C(=O)O)c(=O)c2cnc(N3CCN(C(=S)Nc4cccc(C(F)(F)F)c4)CC3)nc21`, the fold reduction of Chi cutting is < 2 (inactive).

Consider `CCn1cc(C(=O)O)c(=O)c2cnc(N3CCN(C(=S)Nc4ccc(F)cc4)CC3)nc21`, for which the fold reduction of Chi cutting is more than 2. As for `N#Cc1c(NC(=O)c2ccccc2)sc2c1CCC2`, the fold reduction of Chi cutting was < 2 (inactive).

In the case of `N#Cc1c(NC(=O)C2CC=CCC2C(=O)O)sc2c1CCC2` (stereo not drawn), the fold reduction of Chi cutting is < 2 (inactive). Consider `CC1CCc2c(sc(NC(=O)c3ccc([N+](=O)[O-])o3)c2C#N)C1` (stereo not drawn), for which the fold reduction of Chi cutting was < 2 (inactive).

For the compound `O=C(OCC(=O)c1cccs1)c1ccc([N+](=O)[O-])o1`, the fold reduction of Chi cutting was < 2 (inactive). On to `Cc1ccc(C(=O)Nc2sc3c(c2C#N)CCCCC3)o1`, for which the fold reduction of Chi cutting is < 2 (inactive). With `CCn1cc(C(=O)O)c(=O)c2cnc(N3CCN(C(=S)Nc4ccccc4)CC3)nc21`, the fold reduction of Chi cutting was more than 2. In the case of `Cc1ccc2nc(/C(C#N)=C\c3ccc([N+](=O)[O-])o3)[nH]c2c1` it was more than 2; in that of `CCn1cc(C(=O)O)c(=O)c2cnc(N3CCN(C(=S)Nc4ccccc4OC)CC3)nc21`, < 2 (inactive); in that of `CCn1cc(C(=O)O)c(=O)c2cnc(N3CCN(C(=S)Nc4ccc(Cl)cc4)CC3)nc21`, < 2 (inactive). In the case of `CCn1cc(C(=O)O)c(=O)c2cnc(N3CCN(C(=S)NC(C)c4ccccc4)CC3)nc21` (stereo not drawn), the fold reduction of Chi cutting was < 2 (inactive).

In the case of `N#Cc1c(NC(=O)c2ccc([N+](=O)[O-])o2)sc2c1CCCC2`, the fold reduction of Chi cutting was < 2 (inactive).

Consider `N#Cc1c(NC(=O)c2cnccn2)sc2c1CCCC2`, for which the fold reduction of Chi cutting is < 2 (inactive). In the case of `CCn1cc(C(=O)O)c(=O)c2cnc(N3CCN(C(=S)Nc4ccccc4Cl)CC3)nc21` it was more than 2; in that of `CCn1cc(C(=O)O)c(=O)c2cnc(N3CCN(C(=S)Nc4ccccc4F)CC3)nc21`, < 2 (inactive).

On to `CCn1cc(C(=O)O)c(=O)c2cnc(N3CCN(C(=S)NC(=O)c4ccco4)CC3)nc21`, for which the fold reduction of Chi cutting was < 2 (inactive). In the case of `Cc1cccnc1NC(=O)c1ccc([N+](=O)[O-])o1` it was < 2 (inactive); in that of `O=C(Nc1ncccn1)c1ccc([N+](=O)[O-])o1`, more than 2; in that of `CCn1cc(C(=O)O)c(=O)c2cnc(N3CCN(C(=S)NC(=O)c4ccccc4Cl)CC3)nc21`, < 2 (inactive). With `O=C(Nc1cccc(NC(=O)c2ccccc2Cl)c1)c1ccc([N+](=O)[O-])o1` the figure was more than 2. In the case of `CCn1cc(C(=O)O)c(=O)c2cnc(N3CCN(C(=S)NC4CC5CCC4C5)CC3)nc21` (stereo not drawn) it was more than 2; in that of `CCn1cc(C(=O)O)c(=O)c2cnc(N3CCN(C(=O)Nc4ccccc4)CC3)nc21`, more than 2.

`Nc1c(NC(=O)c2ccc([N+](=O)[O-])o2)sc2c1CCCC2`: the fold reduction of Chi cutting is more than 2.

As for `CCn1cc(C(=O)O)c(=O)c2cnc(N3CCN(C(=S)Nc4ccc5c(c4)OCO5)CC3)nc21`, the fold reduction of Chi cutting is < 2 (inactive). As to `O=C(Nc1ccc(N2CCOCC2)cc1)c1ccc([N+](=O)[O-])o1`, the fold reduction of Chi cutting is < 2 (inactive). For `NC(=O)c1ccsc1NC(=O)COC(=O)c1ccc([N+](=O)[O-])o1`, the fold reduction of Chi cutting is < 2 (inactive). For `CCn1cc(C(=O)O)c(=O)c2cnc(N3CCN(C(=S)NC(=O)c4cccc(C)c4)CC3)nc21`, the fold reduction of Chi cutting is more than 2. `CCn1cc(C(=O)O)c(=O)c2cnc(N3CCNCC3)nc21`: the fold reduction of Chi cutting was < 2 (inactive). Turning to `N#Cc1c(NC(=O)c2ccc([N+](=O)[O-])o2)sc2c1CCC2`, the fold reduction of Chi cutting was more than 2.

For the origin of these results see PubChem BioAssay AID623937 (The Scripps Research Institute Molecular Screening Center, 2012).
